Screening results deposited in PubChem BioAssay by several laboratories.
Only some compounds are listed: those with a hit (about 3.1% of all), similar ones and a draw of the others.
MEKK3 PB1 HTS = modulators of MEKK3-MEK5 PB1 binding, primary screen, biochemical, wildtype MEKK3, multiplex bead flow cytometry, Alexa488-MEK5. bead-based flow cytometry, Alexa488-MEK5 binding to MEKK3; actives lie on both sides; 0 = blocked by unlabeled MEK5, 100 = vehicle. actives 1.4% (n = 290,000). binding response (% of control), % at 10 µM;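 active = binding response more than 3 SD above or below the average of its plate-row segment, actives on both sides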;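 note: Alexa488 bead fluorescence after subtracting the streptavidin-only scavenger bead signal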
PREPL inh = PREPL enzyme inhibitors, primary screen, biochemical, fluorescence polarization; recombinant PREPL, fluorescence polarization activity-based probe; inhibition, % at 5.96 µM; actives 0.68% (n = 320,000); in the data active = inhibition above about 43%;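 note: 0% = enzyme with DMSO and 100% = wells lacking enzyme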
Target sequence (Q4J6C6 whole entry, looked up): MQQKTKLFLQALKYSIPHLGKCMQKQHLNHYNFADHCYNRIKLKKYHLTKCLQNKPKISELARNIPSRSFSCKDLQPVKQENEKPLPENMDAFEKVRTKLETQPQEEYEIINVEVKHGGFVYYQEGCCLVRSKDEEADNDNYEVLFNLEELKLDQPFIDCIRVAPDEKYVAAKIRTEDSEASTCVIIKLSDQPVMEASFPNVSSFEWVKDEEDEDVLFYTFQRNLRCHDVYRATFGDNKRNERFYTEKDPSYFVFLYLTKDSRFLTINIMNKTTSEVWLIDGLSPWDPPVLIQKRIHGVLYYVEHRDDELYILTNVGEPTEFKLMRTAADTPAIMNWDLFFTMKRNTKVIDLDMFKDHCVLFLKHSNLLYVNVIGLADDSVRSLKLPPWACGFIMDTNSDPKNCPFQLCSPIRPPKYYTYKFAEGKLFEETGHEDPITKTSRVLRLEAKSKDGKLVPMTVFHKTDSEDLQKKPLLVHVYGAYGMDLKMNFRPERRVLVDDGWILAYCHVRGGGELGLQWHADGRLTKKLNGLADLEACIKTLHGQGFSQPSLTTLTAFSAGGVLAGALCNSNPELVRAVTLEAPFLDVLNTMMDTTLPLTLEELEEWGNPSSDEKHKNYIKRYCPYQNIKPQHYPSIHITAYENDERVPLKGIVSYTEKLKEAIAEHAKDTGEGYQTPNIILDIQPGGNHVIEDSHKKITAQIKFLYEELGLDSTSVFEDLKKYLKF
UBC13 inh = UBC13 polyubiquitin chain formation inhibitors, primary screen, biochemical, TR-FRET, uHTS. Ubiquitin-conjugating enzyme E2 N (Homo sapiens), P61088. inhibition, % at 20 µM. actives 0.47% (n = 330,000). AID 485273, 2010; in the data active = inhibition above about 45%, passing the limit was not always enough
Apaf-1 inh = inhibitors of human Apaf-1 apoptosome, primary screen, biochemical, DEVD-Rh110 fluorescence, uHTS; AID 489030, 2010; inhibition, % at 20 µM; actives 0.71% (n = 330,000); Apoptotic protease-activating factor 1 (Homo sapiens), O14727; reconstituted apoptosome caspase-3 activity; active = inhibition of at least 40% at 20 µM;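 note: plate controls were DMSO wells for no effect and DEVD-CHO caspase inhibitor wells for full effect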
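Material: reconstituted apoptosome with Apaf-1, cytochrome c, caspase-9, procaspase-3, dATP / Buffer or medium: pH 7.5 Hepes buffer with CHAPS, BSA, DTT / Also added: cytochrome c with DEVD-Rh110 / Schedule: compound with Apaf-1, dATP, procaspase-3 30 min, then 50 min reaction, room temperature / Technique: rhodamine 110 fluorescence at Ex 480/Em 540 nm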
MEKK2 mut-MEK5 = MEK5 binding signal on mutant MEKK2 PB1, primary screen, biochemical, multiplex bead flow cytometry, Alexa488-MEK5; Alexa488-MEK5 binding to MEKK2 mutant; percent response, % at 10 µM; AID 1530, 2009; actives 0.35% (n = 290,000); in the data active = percent response above about 24%, passing the limit was not always enough
MEKK2wt PB1 HTS = modulators of MEK5 binding to wildtype MEKK2, primary screen, biochemical, multiplex bead flow cytometry, Alexa488-MEK5; Mitogen-activated protein kinase kinase kinase 2 (Homo sapiens), Q9Y2U5; Alexa488-MEK5 binding to MEKK2 WT; actives lie on both sides; binding response (% of control), % at 10 µM; actives 1.1% (n = 290,000); AID 1531, 2009; in the data active = binding response below about 67% or above about 130%
MEKK2wt confirm = modulators of MEK5 binding to wildtype MEKK2, confirmation, biochemical, single concentration, multiplex bead flow cytometry; shares compounds with MEKK3 PB1 HTS; Alexa488-MEK5 binding to MEKK2 WT; actives lie on both sides; binding response (% of control), % at 10 µM; actives 2.4% (n = 5,900); AID 1892, 2009; in the data active = binding response below about 16% or above about 210%; inactive = in between
MEKK2mut confirm = mutant MEKK2 PB1-MEK5 binding signal retest – biochemical, single concentration, multiplex bead flow cytometry, confirmation. percent response, % at 10 µM. Alexa488-MEK5 binding to MEKK2 mutant. shares compounds with MEKK3 PB1 HTS. actives 2% (n = 5,900); in the data active = percent response mostly above about 71%, no sharp cut-off; inactive = mostly below about 38%;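 note: higher means compound restores mutant binding toward wildtype level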
MEKK3-MEK5 inh = MEKK3 wild-type PB1 binding to MEK5, inhibitors, confirmation, biochemical, bead multiplex flow cytometry, single concentration, wildtype. shares compounds with MEKK3 PB1 HTS. Alexa488-MEK5 binding to MEKK3; hits give low values. binding response (% of control), % at 10 µM. actives 1.8% (n = 5,900). AID 1894, 2009;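 active = binding response below 72% of control, or above a set upper limit, though filed actives all read lower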;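 note: 100% = DMSO only wells and 0% = binding blocked by excess unlabeled MEK5; lower values mean stronger disruption of MEK5 binding to MEKK3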
* hit, by the source's call; i = inactive; . = no result shown; [ ] = remark or other dose.

SMILES	MEKK3 PB1 HTS	PREPL inh	UBC13 inh	Apaf-1 inh	MEKK2 mut-MEK5	MEKK2wt PB1 HTS	MEKK2wt confirm	MEKK2mut confirm	MEKK3-MEK5 inh
CC1CCCC(N2CCN(C(=O)c3ccc([N+](=O)[O-])cc3)CC2)C1 (centres undefined)	108	.	-3	-8	14	109	.	.	.
CCN(CC)CCNC(=O)/C(=C/c1cn(C)c2ccccc12)NC(=O)c1ccc(OC)c(OC)c1	102	-3	3	-17	5	103	.	.	.
CCOc1ccc(S(=O)(=O)N2CCCC(C(=O)Nc3cc(C)cc(C)c3)C2)cc1 (centres undefined)	101	0	2	21	-4	93	.	.	.
C/C=C/c1ccc(OCC(=O)N2CCc3cc(OC)c(OC)cc3C2)c(OC)c1	108	-1	6	9	9	106	.	.	.
Cc1ccc2c(c1)Oc1ccc(NC(=O)CCl)cc1C(=O)N2	99	-9	7	-2	-3	95	.	.	.
O=C(Nc1cccc(C(F)(F)F)c1)C(SCCO)c1ccccc1 (centres undefined)	131*	-9	6	1	0	105	53	-28	59*
CC(C)c1ccc(OCCCCCN2CCOCC2)cc1	104	22	7	7	11	110	.	.	.
COc1ccc(Cl)cc1NC(=O)NC1CCCCC1	81*[inhibitor]	21	3	23	-13	91	93	-4	96
O=C(Nc1ccc2nc3n(c(=O)c2c1)CCCC3)c1cc([N+](=O)[O-])ccc1F	100	-1	-10	5	-1	97	.	.	.
COc1ccc(NS(=O)(=O)CC23CCC(CC2=O)C3(C)C)cc1 (centres undefined)	96	10	3	-24	5	101	.	.	.
CCN1C(=O)/C(=C\C=C2/C=CC=CN2CC)SC1=S	105	-16	i	9	-1	104	.	.	.
COCCNC(=O)CN(C)S(=O)(=O)c1ccc2c(c1)OCCO2	7.0*[inhibitor]	-1	0	17	-14	11*[inhibitor]	104	3	106
Cc1ccc(C(=O)Nc2cccnc2)cc1S(=O)(=O)N1CCCCCC1	99	-5	2	13	-1	103	.	.	.
CCN(CC)S(=O)(=O)c1ccc(NS(=O)(=O)c2ccc(O)c([N+](=O)[O-])c2)cc1	144*	11	3	2	0	109	98	-4	99
CC(Nc1ccccc1)c1ccncc1 (centres undefined)	133*	1	2	-5	6	124	102	-26	98
Cc1ccc(S(=O)(=O)N2CCN(C(=O)CCc3c[nH]c4ccccc34)CC2)c(C)c1	.	-19	6	4	.	.	.	.	.
O=C(CN1C(=O)NC2(CCCCCC2)C1=O)NCCc1ccccc1	.	2	3	-7	.	.	.	.	.
N#Cc1ccc(Cn2c(=O)c(C#N)c3n(c2=O)CCC3)cc1	0.0*[inhibitor]	2	12	11	-21	0.0*[inhibitor]	106	6	104
CCCCn1c(N)c(-c2nc3ccccc3s2)c2c([N+](=O)[O-])nn(C)c(=O)c21	82*[inhibitor]	19	-54	6	-3	100	112	5	97
C=CCOc1ccc(C2N3CC4(CC)CN2CC(CC)(C3)C4=O)cc1 (centres undefined)	82*[inhibitor]	0	4	11	-5	84	114	8	109
Cc1ccc2nc(SC(C(=O)Nc3ccc(F)cc3)c3ccccc3)[nH]c2c1 (centres undefined)	153*	-14	-1	-7	1	123	88	5	103
COc1cc(OC)c2c(C)cc(=O)oc2c1C(CCN1CCOCC1)c1ccc(N(C)C)cc1 (centres undefined)	92	3	14	7	5	100	.	.	.
O=C(Nc1ccc(F)c(F)c1)C1CCN(S(=O)(=O)c2cccs2)CC1	.	-22	4	6	.	.	.	.	.
Cc1cc2cc(CN(CCN3CCOCC3)C(=O)Nc3ccccc3F)c(=O)[nH]c2cc1C	107	23	2	8	10	110	.	.	.
Cc1n[nH]c(=S)n(/N=C/c2cccs2)c1=O	102	1	8	-23	6	103	.	.	.
SMILES	MEKK3 PB1 HTS	PREPL inh	UBC13 inh	Apaf-1 inh	MEKK2 mut-MEK5	MEKK2wt PB1 HTS	MEKK2wt confirm	MEKK2mut confirm	MEKK3-MEK5 inh
COc1ccccc1C(=O)NCCCn1cc(Br)c(C)n1	122	17	6	8	14	138*	114	12	107
COc1ccc(OC)c(NC(=S)NCCSc2ccc(C)cc2)c1	142*	20	7	14	1	112	108	7	106
CCCCNC(=O)C1CCN(c2nc(OC)nc(OC)n2)CC1	124*	1	13	-5	9	96	103	1	102
NNc1cc(C(=O)O)ccc1Cl	55*[inhibitor]	10	-14	5	-17	61*[inhibitor]	100	-4	101
CCn1c(=O)c2cc(C(=O)NCCOC)sc2c2ccccc21	109	2	22	5	9	114	.	.	.
COC(=O)c1c(C)[nH]c(C(=O)C(C)OC(=O)C2CC2)c1C (centres undefined)	.	10	7	-6	.	.	.	.	.
CCCOc1ccc(C(=O)Nc2c[nH]c(=O)[nH]c2=O)cc1	103	-3	6	-8	5	110	.	.	.
O=C(NNC(=O)c1cccc(C(F)(F)F)c1)c1ccncc1	98	-6	0	0	-1	104	.	.	.
CNC(=O)COc1ccccc1C(=O)Nc1ccc2c(c1)oc1ccccc12	103	-17	15	-1	1	101	.	.	.
CC(=O)N1CCN2C(=O)C1CCCC(=O)c1cc(C)ccc12 (centres undefined)	48*[inhibitor]	-6	12	-6	5	64	103	0	99
CCN1CCN(C(c2ccccc2)c2nnnn2Cc2ccccc2)CC1 (centres undefined)	144*	-8	5	-6	9	139*	114	17	108
